Source: PubChem (several laboratories)
An excerpt weighted towards active compounds, which were near 1.8% of everything screened.
DAGLB inh: diacylglycerol lipase beta (human) inhibition. Q8NCG7. HEK293T DAGLB membrane lysate, EnzChek fluorogenic substrate. inhibition, % at 5.17 µM. actives 0.059% (n = 340,000); in the data active means inhibition above about 34%;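 further: 0% = enzyme with vehicle and 100% = wells lacking enzyme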
Target sequence (Q8NCG7 whole entry, looked up): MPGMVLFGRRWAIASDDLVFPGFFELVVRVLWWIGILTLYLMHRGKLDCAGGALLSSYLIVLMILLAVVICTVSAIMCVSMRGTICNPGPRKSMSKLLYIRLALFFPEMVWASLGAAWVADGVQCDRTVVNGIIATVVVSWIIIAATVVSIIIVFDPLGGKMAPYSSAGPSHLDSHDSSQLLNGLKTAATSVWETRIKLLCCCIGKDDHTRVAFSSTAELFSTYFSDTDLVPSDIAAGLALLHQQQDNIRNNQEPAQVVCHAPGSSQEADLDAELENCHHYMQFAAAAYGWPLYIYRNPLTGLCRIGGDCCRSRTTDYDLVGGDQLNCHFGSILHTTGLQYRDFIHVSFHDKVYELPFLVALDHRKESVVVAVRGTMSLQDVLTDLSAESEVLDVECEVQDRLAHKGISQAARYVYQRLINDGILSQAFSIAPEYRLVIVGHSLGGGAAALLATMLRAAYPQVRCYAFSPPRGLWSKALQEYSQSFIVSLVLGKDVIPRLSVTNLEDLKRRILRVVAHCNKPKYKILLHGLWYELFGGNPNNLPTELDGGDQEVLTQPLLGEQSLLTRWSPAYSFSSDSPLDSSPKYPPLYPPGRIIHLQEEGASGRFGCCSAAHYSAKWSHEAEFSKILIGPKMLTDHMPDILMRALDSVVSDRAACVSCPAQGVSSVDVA
hiPSC survival: hiPSC single-cell survival enhancement; ATPlite luminescence; 100% = ROCK inhibitor wells, 0% = DMSO; survival enhancement, % at 20 µM; actives 0.044% (n = 360,000); in the data active means survival enhancement above about 18%;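 further: cells exposed to compounds for 16 hours before the ATP read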
rRNA inh HTS: inhibits bacterial ribosomal RNA function over humanized ribosomes. E. coli WT GFP vs humanized-ribosome RFP mutants, fluorescence, 24 h; active compounds read low; DMSO median 0, no signal -100. GFP signal change (wild-type ribosome), % (no concentration beside the values). actives 1.6% (n = 350,000). AID 720706;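 active means significant combined selectivity score with lowered wild-type GFP, culture density cut under 30%, mutant RFP and density less affected; inactive means any of these conditions unmet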
Cneo AK release: Cryptococcus neoformans lysis via adenylate kinase release; C. neoformans lysis, adenylate kinase release luminescence, 4 h; normalised: neutral wells 0, clomiphene wells 100; lysis activity, % at 15 µM; AID 651654; actives 0.2% (n = 360,000);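 active means mean lysis activity across replicates of at least 80%, whatever share of replicates individually reach that level; inactive means mean lysis activity below 80%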
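Material – log-phase Cryptococcus neoformans yeast cells · Input – 5 × 10^6 yeast cells/mL · Medium – fresh YPD growth medium · Doses – single compound concentration per well · Timing – static 4 h at 37 °C with compound, 1 h detection · Detection – adenylate kinase release luminescence · Read-out – signal increase indicating cell lysis · Control set – Clomiphene as positive lysis control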
SKN-1 inh: inhibitors of C. elegans SKN-1. inhibition, % at 21.8 µM. C. elegans VP596 Pgst-4::GFP/RFP ratio, acrylamide-induced, 24 h. actives 0.49% (n = 360,000);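 active means interference check ratio from 0.5 to 1.5 plus GFP to RFP signal ratio inhibition reaching or exceeding a fixed threshold, cut at about 30% in these data, passing the limit was not always enough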
MT1-MMP act inh: MT1-MMP (human) activation inhibition; P50281; HT1080 RFP-PRO-GFP cells, GFP/RFP ratio fluorescence, overnight; percent of plate control window, DMSO zero; GFP/RFP ratio change, % at 20 µM; actives 0.061% (n = 360,000); AID 651647;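 active means GFP/RFP ratio change of at least 30% with cell ATP level not reduced by more than half and red fluorescence within 50% of control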
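Test system: HT1080 RFP-PRO-GFP cells; Benchmarks: DMSO and RFP-L50D-GFP cell wells; Timing: cells overnight before dosing, compound overnight, 37 °C, 5% CO2; Compound: one 20 µM compound dose with 1% DMSO; Read-out: GFP/RFP fluorescence ratio.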
* hit, by the source's call; · = no result given.

SMILES	DAGLB inh	hiPSC survival	rRNA inh HTS	Cneo AK release	SKN-1 inh	MT1-MMP act inh
CO[C@H]1CN(C)C(=O)c2cc(NC(=O)C3CC3)ccc2OC[C@@H](C)N(CCC(F)(F)F)C[C@H]1C	·	·	-1	4	·	·
CN(C)CC(=O)N[C@H]1CC[C@@H](CCNC(=O)C2CCCCC2)O[C@H]1CO	·	·	0	49	·	·
Cc1ccc(S(=O)(=O)N[C@H]2CC[C@H](CCNC(=O)C3CCCC3)O[C@@H]2CO)cc1	·	·	4	95*	·	·
COc1ccc(-c2ccc([C@H]3[C@@H](CO)N4C(=O)CNC[C@H]34)cc2)cc1	·	·	-2	·	·	·
O=C(Nc1ccc(-n2ccc(C(F)(F)F)n2)cc1)Nc1cccc(Cl)c1	-6	0	-51*	·	11	-6
Cc1nn(-c2ccccc2)c(C)c1CN(C)C(=O)c1ccc(S(=O)(=O)NCc2ccco2)cc1	3	1	-33*	2	22	3
COc1ccc(C2=NOC(C(=O)NC(C)(C)C)C2)cc1 (stereo not drawn)	-3	6	·	1	14	-3
O=C(Nc1ccc(Cl)cc1)N1C[C@@H]2[C@H](c3ccccc31)[C@@H](CO)N2C(=O)c1ccccn1	·	·	-25*	-3	·	·
O=C(NNc1c2ccccc2nc2ccccc12)C(O)c1ccccc1 (stereo not drawn)	1	0	-27*	-1	15	-11
COC(=O)[C@]1(C)N[C@H](CN(C)S(=O)(=O)c2ccc(C(C)(C)C)cc2)[C@@H]2C(=O)N(C)C(=O)[C@@H]21	-2	1	-25*	2	8	-1
C[C@@H](NC(=O)C[C@@H]1CC[C@@H]2[C@H](COC[C@H](O)CN2Cc2cc(F)ccc2F)O1)c1ccccc1	·	·	-12	112*	·	·
FC(F)(F)c1cc(Cl)c2nc(-c3ccccc3)cn2c1	-7	-3	·	-8	41*	1
Cc1cc(C)n(-c2ccc(C(=O)Oc3ccc4c(c3)OCO4)cc2)n1	-5	-2	·	-2	37*	-10
CC(C)C[C@H]1CN([C@@H](Cc2ccc(O)cc2)CN2CCC[C@H]2CN2C(=O)C(=O)NC[C@@H]2Cc2ccccc2)C(=O)C(=O)N1CCc1ccccc1	·	0	-33	·	8	1
CCN(C(=O)CN1C(=O)S/C(=C\c2ccc(Cl)cc2)C1=O)C1CCS(=O)(=O)C1 (stereo not drawn)	6	0	1	0	-3	-3
CNC(=S)c1cc(C(C)(C)C)c(O)c(C(C)(C)C)c1	-2	2	-21*	·	6	6
CCC(=O)N1CC2(C1)[C@@H](c1ccc(-c3ccc(C)cc3)cc1)[C@@H](CO)N2S(C)(=O)=O	·	·	2	·	·	·
CCC(=O)N(C)C[C@H]1Oc2cc(C#CC(C)(C)O)ccc2S(=O)(=O)N([C@@H](C)CO)C[C@@H]1C	·	·	3	98*	·	·
C[C@H](CO)N1C[C@H](C)[C@H](CN(C)Cc2ccc(Cl)c(Cl)c2)Oc2ccc(NS(C)(=O)=O)cc2C1=O	·	·	-8	-8	·	·
Cc1noc(C)c1NC(=O)N(C)C[C@H]1OCCCC[C@@H](C)Oc2ccc(NC(=O)Nc3ccc4c(c3)OCO4)cc2C(=O)N([C@@H](C)CO)C[C@H]1C	·	·	2	-3	·	·
CC(=O)OC1CC(c2cc(C(C)(C)C)c(O)c(C(C)(C)C)c2)=NO1 (stereo not drawn)	-2	0	-21*	·	4	2
Cc1cccc(C)c1NC(=S)NN(Cc1ccccc1)c1ccccc1	1	-5	·	2	10	-5
COc1ccc(C(=O)NC(=S)Nc2ccc(CN3CCOCC3)cc2)cc1Br	4	0	-22*	15	15	6
O=C1CCC(=O)N1CNc1ccc(Oc2ccccc2)cc1	-1	-2	-13*	-4	16	-1
CC(C)(CC(=O)O)CC(=O)NCc1c(Cl)cccc1Sc1ccc(Cl)cc1	·	-1	-40*	-1	-6	2
SMILES	DAGLB inh	hiPSC survival	rRNA inh HTS	Cneo AK release	SKN-1 inh	MT1-MMP act inh
NNC(=O)C(=O)Nc1ccc(Cl)c(Cl)c1	·	0	-1	3	-7	0
CCCc1c(C(=O)NNc2ccccc2OC)cnn1-c1ccccc1	1	2	-23*	·	18	1
COC(=O)c1ccccc1NC1=C/C(=N\S(=O)(=O)c2ccc(C(=O)O)cc2)c2ccccc2C1=O	19	2	·	-3	-9	13
O=C(N=C1N=C2C=CC=CN2Cc2ccccc21)c1ccc(S(=O)(=O)N2CCCC2)cc1	-6	1	8	2	2	1
CCCC#Cc1cnc2c(c1)C(=O)N([C@H](C)CO)C[C@H](C)[C@H](CN(C)S(C)(=O)=O)O2	·	·	6	-1	·	·
C[C@@H]1CCCCO[C@@H](CN(C)CC2CC2)[C@H](C)CN([C@H](C)CO)C(=O)c2cc(NC(=O)CCC(F)(F)F)ccc2O1	·	·	1	·	·	·
C[C@H](CO)N1C[C@H](C)[C@@H](CN(C)C(=O)NC2CCCCC2)OCCCC[C@H](C)Oc2ccc(NC(=O)Nc3ccc4c(c3)OCO4)cc2C1=O	·	·	-1	-7	·	·
C/C(=N\NC(=O)c1cc(-c2ccc(Cl)s2)[nH]n1)c1ccncc1	-2	0	-21*	2	14	3
C[C@@H]1CN([C@H](C)CO)C(=O)c2c(c3ccccc3n2C)-c2ccccc2CO[C@H]1CN(C)C(=O)[C@H]1CCCN1C	·	·	0	·	·	·
CC(C)NC(=O)Nc1ccc2c(c1)CC(=O)N([C@@H](C)CO)C[C@H](C)[C@H](CN(C)Cc1ccc3c(c1)OCO3)O2	·	·	-1	107*	·	·
O=C(CC(F)(F)F)N1C[C@@H]2[C@H](c3ccccc31)[C@H](CO)N2C(=O)CN1CCOCC1	·	·	1	2	·	·
CNC(=O)C[C@H]1CC[C@H]2[C@@H](COc3ccc(NC(=O)c4ccc(C#N)cc4)cc3C(=O)N2C)O1	·	·	0	13	·	·
CN1/C(=C\C(=O)Nc2ccc(Br)cc2)C(C)(C)c2ccccc21	-5	-2	-42	-2	4	1
Clc1ccc(-n2nnc(-c3nccs3)n2)cc1Cl	-3	-2	2	-4	61*	2
N#C[C@H]1[C@H](c2ccccc2)[C@@H](CO)N1C(=O)c1ccc2c(c1)OCO2	·	·	6	-2	·	·
CN1CCc2c(sc3c2C(=O)NC(c2ccccc2)N3)C1 (stereo not drawn)	-2	4	·	1	47*	-12
CCS(=O)(=O)N[C@H]1CC[C@H](CC(=O)NCc2ccc(F)cc2)O[C@H]1CO	·	·	·	0	·	·
O=C(COc1ncnc2c(Cl)cc(Cl)cc12)N1CCCCC1	-2	-3	4	·	30*	2
Cc1cc(-c2nnn(CCCOC(C)(C)C)c2C)ccc1-c1cn(CCCOC(C)(C)C)nn1	-1	-2	1	0	37*	-5
Fc1cc(Cl)cc2ccc(-c3ccccc3)nc12	·	-2	-1	0	36*	4
COCc1cn(CC[C@@H]2CC[C@@H](NC(=O)CCN3CCCCC3)[C@H](CO)O2)nn1	·	·	0	3	·	·
N=c1c2c(ncn1CCCO)Oc1c(ccc3ccccc13)C2c1ccccc1 (stereo not drawn)	3	0	-40*	·	3	6
